Results from paper PMC7182240 (The Pediatric Infectious Disease Journal, 2020).
Entries after “also recorded” stand apart in the source; their conditions may differ. *1 amine or outer side, *2 acyl side, *3 side chain or, on linkers, in order; H or OH if unused. Where a SMILES comes first, the peptide text is derived from it. Bridges are numbered along the chain shown (N, C = ends). [ ]: non-standard residue; d: D form. The star is where a group is joined. pTerphenylCO(4''-OnC5H11) = CCCCCOc1ccc(-c2ccc(-c3ccc(C(=O)*)cc3)cc2)cc1; Orn(4R-OH,5R-OH) = O=C([C@H](C[C@@H](O)[C@@H](O)N[*:3])N[*:1])[*:2]; hTyr(3S-OH,4S-OH) = N[C@H](C(=O)O)[C@H](O)[C@@H](O)c1ccc(O)cc1; Pro(3S-OH,4S-Me) = C[C@H]1CN[C@H](C(=O)O)[C@H]1O; Hyp = O=C(O)[C@@H]1C[C@@H](O)CN1

Columns and labels:
[1] = test system: invasive candidiasis, including candidemia (Candida species); assay: Global response, relapse and microbiologic outcome in invasive candidiasis; format: in vivo, human
Procedure, shortened: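 Modified intent-to-treat patients (≥1 dose, microbiologically confirmed Candida infection) received IV drug: 3 mg/kg loading dose on day 1, then 1.5 mg/kg daily for ≤35 days. An optional switch to oral fluconazole (6–12 mg/kg/d, max 800 mg/d) was allowed after ≥10 days IV, to ≤49 days total. Global response was assessed at end of IV therapy, end of treatment, and week 2 and 6 follow-up. Relapse and new infection were also assessed. Analysis was descriptive.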

Safety and tolerability = format: in vivo, human
Procedure, shortened: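 Safety population: all 19 patients aged 1 month to <2 years, with confirmed or high-risk invasive candidiasis, who received IV drug (3 mg/kg day 1, then 1.5 mg/kg daily, ≤1.1 mg/min, ≤35 days). Optional oral fluconazole was allowed after ≥10 days (confirmed cases) or ≥5 days (high-risk), to ≤49 days total. Treatment-emergent adverse events and all-cause mortality were recorded throughout the study and summarized descriptively.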

invasive candidiasis = conditions: cited from earlier work
[2] = PS80 plasma concentration in infants; format: in vivo, human; conditions: infants receiving anidulafungin formulated with PS80
[3] = safety population n = 19, all causalities, AEs up to 30 days after last dose

CCCCCOc1ccc(-c2ccc(-c3ccc(C(=O)N[C@H]4C[C@@H](O)[C@@H](O)NC(=O)[C@@H]5[C@@H](O)[C@@H](C)CN5C(=O)[C@H]([C@@H](C)O)NC(=O)[C@H]([C@H](O)[C@@H](O)c5ccc(O)cc5)NC(=O)[C@@H]5C[C@@H](O)CN5C(=O)[C@H]([C@@H](C)O)NC4=O)cc3)cc2)cc1 [anidulafungin] ({pTerphenylCO(4''-OnC5H11)}-[Orn(4R-OH,5R-OH)]T[Hyp][hTyr(3S-OH,4S-OH)]T[Pro(3S-OH,4S-Me)]; lactam 1-C)
Global response success rate at EOIVT ([1]; 11 of 16 patients, MITT, 1 month to <2 years): 68.8%
Patients achieving negative blood cultures ([1]; 15 of 16): 93.8%
Resistance to anidulafungin ([1]; Candida species): No resistance to anidulafungin was observed
Median time to first negative blood culture ([1]; MITT population): 3 days
Relapse or new infection ([1]; week 2 and week 6 follow-up visits): No patients relapsed or experienced new infection
Patients with treatment-related TEAEs (Safety and tolerability; 3 of 19 patients): 15.8%
Patients with severe TEAEs (Safety and tolerability; 7 of 19 patients): 36.8%
Patients with TEAEs of any causality (Safety and tolerability; 17 of 19 patients, safety population): 89.5%
Treatment-related deaths (Safety and tolerability; safety population n = 19): no treatment-related deaths occurred; also recorded: No deaths were considered related to anidulafungin
Incidence of TEAE: Device-related infection (Safety and tolerability; [3]): 1 (5.3) n (%)
Incidence of TEAE: Lower respiratory tract infection (Safety and tolerability; [3]): 1 (5.3) n (%)
Incidence of TEAE: Upper respiratory tract infection (Safety and tolerability; [3]): 1 (5.3) n (%)
Global response of success at EOIVT in adults (invasive candidiasis): 75.6%

OC(Cn1cncn1)(Cn1cncn1)c1ccc(F)cc1F [fluconazole]
TEAEs related to fluconazole (Safety and tolerability; 6 patients switched to oral fluconazole 6-12 mg/kg/d): No patients experienced TEAEs related to fluconazole

polysorbate 80 [PS80]
Hepatotoxicity or PS80 accumulation [2]: No hepatotoxicity or PS80 accumulation was detected
